What all share (format): cell-based
Test [1] concerns the target Cystic fibrosis transmembrane conductance regulator (Homo sapiens, UniProt P13569). The test can be described thus: (§1) Activity at human CFTR delta F508 mutant expressed in forskolin-stimulated FRT cells assessed as increase in iodine influx measured as decrease in YFP fluorescence after 18 to 24 hrs at 37 degC in presence of genistein. The following applies: frt. The method, boiled down: (§2)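 Corrector plate-reader assay. FRT cells stably coexpressing human ΔF508-CFTR and YFP-H148Q/I152L, grown 24 h at 37 °C, then exposed to compound for 16−20 h (up to 25 μM, eight concentrations). Cells are washed, then given forskolin 20 μM plus genistein 50 μM in PBS for 20 min. I⁻ influx comes from the YFP quench recorded 2 s baseline plus 12 s after iodide addition, fitted by exponential regression. Controls are DMSO vehicle and a reference corrector. EC50/Vmax come from four-parameter logistic fits; triplicate.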

The nature of test [2]: Potentiation of genistein-induced human CFTR delta F508 mutant gating activity expressed in forskolin-stimulated FRT cells assessed as increase in iodine influx measured as decrease in YFP fluorescence after 24 hrs at 27 degC. Put shortly: (§3)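 Potentiator plate-reader assay. FRT cells coexpressing human ΔF508-CFTR and YFP-H148Q/I152L, grown 18−24 h at 37 °C, then rescued 18−24 h at 27 °C. Cells are washed, then given 10 min of forskolin 20 μM plus compound in PBS (eight concentrations, 0−50 μM final). I⁻ influx comes from the YFP quench after iodide addition (2 s baseline, 12 s), by exponential regression. Controls are DMSO and genistein. EC50/Vmax come from four-parameter logistic fits; triplicate.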

The test system of test [3] is FRT. The test can be described thus: Potentiation of genistein-induced human CFTR delta F508 mutant gating activity expressed in forskolin-stimulated FRT cells assessed as increase in iodine influx measured as decrease in YFP fluorescence after 24 hrs at 27 degC relative to control. Put shortly: as §3
Test [4] concerns the target Cystic fibrosis transmembrane conductance regulator (Homo sapiens, UniProt P13569, F508DEL). Described as §1. Put shortly:
as §2

In test [5] the test system is FRT. Nature of the test: Potentiation of genistein-induced human CFTR delta F508 mutant gating activity expressed in forskolin-stimulated basolateral membrane permeabilized FRT cells assessed as increase in apical chloride current at 3 to 100 uM after 24 hrs at 27 degC by short-circuit assay. The method, boiled down:
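Short-circuit current. ΔF508-CFTR FRT cells are cultured 7−9 days on permeable inserts and temperature-rescued 18−24 h at 27 °C. Apical Cl⁻ current is recorded in basolateral-permeabilized monolayers under an apical-to-basolateral Cl⁻ gradient. Forskolin 20 μM is added, then test compound, with CFTRinh-172 10 μM at the end.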

For test [6], the system named is Cystic fibrosis transmembrane conductance regulator (Homo sapiens), P13569 [F508del]. Nature of the test: Activity at human CFTR delta F508 mutant expressed in forskolin-stimulated basolateral membrane permeabilized FRT cells assessed as increase in apical chloride current at 10 uM after 18 to 24 hrs at 37 degC by short-circuit assay in presence of genistein. Put shortly:
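Short-circuit current. ΔF508-CFTR FRT cells are cultured 7−9 days on permeable inserts, then given compound for 18−24 h at 37 °C. Apical Cl⁻ current is recorded after basolateral permeabilization under an apical-to-basolateral Cl⁻ gradient. Forskolin 20 μM and genistein 50 μM are added, followed by CFTRinh-172 10 μM.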

Setting [7] is: Homo sapiens, FRT, 24 h, read-out: EC50.

Calls of active or inactive are those of the source. The rule behind the calls is not given here.

For 24 compounds, EC50, Vmax and Activity results are on record in ChEMBL document CHEMBL2016518, “Structure-activity relationships of cyanoquinolines with corrector-potentiator activity in ΔF508 cystic fibrosis transmembrane conductance regulator protein” (J Med Chem, 2012).

Sequence of Cystic fibrosis transmembrane conductance regulator (Homo sapiens, UniProt P13569, F508DEL) (P13569 as listed by the source): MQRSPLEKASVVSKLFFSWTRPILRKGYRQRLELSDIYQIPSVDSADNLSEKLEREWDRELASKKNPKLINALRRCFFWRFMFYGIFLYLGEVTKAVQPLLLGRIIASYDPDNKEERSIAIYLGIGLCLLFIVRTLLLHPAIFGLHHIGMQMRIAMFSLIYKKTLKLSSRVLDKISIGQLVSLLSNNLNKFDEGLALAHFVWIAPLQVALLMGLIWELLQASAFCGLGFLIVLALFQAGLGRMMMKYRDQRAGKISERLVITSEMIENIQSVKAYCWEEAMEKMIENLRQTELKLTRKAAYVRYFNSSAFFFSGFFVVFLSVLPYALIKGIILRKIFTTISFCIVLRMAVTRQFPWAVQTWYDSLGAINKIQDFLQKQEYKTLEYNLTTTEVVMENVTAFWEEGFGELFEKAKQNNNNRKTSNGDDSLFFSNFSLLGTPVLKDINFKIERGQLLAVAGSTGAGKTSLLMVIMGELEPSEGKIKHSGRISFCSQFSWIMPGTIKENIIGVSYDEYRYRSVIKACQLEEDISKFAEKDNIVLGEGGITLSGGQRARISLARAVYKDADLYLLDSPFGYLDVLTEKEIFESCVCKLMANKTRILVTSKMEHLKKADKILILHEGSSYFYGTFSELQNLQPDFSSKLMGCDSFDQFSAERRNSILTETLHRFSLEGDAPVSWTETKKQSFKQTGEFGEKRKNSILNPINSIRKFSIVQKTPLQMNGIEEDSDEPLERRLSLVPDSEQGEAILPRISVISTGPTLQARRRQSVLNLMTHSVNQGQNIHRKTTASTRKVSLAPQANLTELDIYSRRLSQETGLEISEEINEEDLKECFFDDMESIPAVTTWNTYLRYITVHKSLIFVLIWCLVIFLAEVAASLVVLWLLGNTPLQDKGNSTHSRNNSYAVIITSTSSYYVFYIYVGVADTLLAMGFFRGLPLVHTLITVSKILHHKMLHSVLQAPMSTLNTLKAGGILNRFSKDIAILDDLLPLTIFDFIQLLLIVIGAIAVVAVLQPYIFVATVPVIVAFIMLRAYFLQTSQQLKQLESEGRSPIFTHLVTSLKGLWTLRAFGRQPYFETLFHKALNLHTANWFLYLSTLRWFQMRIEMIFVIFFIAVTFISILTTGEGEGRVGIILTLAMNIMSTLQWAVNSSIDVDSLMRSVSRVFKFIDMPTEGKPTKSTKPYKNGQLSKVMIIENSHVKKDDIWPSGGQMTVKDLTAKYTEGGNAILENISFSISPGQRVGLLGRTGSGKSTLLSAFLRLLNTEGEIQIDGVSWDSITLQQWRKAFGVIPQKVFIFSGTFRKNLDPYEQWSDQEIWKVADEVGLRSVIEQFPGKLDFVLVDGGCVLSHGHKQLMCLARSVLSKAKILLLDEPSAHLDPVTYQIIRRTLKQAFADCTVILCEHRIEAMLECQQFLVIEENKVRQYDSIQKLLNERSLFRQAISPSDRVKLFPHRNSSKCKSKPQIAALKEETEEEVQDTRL
Sequence of Cystic fibrosis transmembrane conductance regulator (Homo sapiens, UniProt P13569) (P13569 as listed by the source): as above
Sequence of Cystic fibrosis transmembrane conductance regulator (Homo sapiens), P13569 [F508del] (P13569 as listed by the source): as above

A word on the EC50: it is the concentration needed to bring the measured effect to its halfway point. `Cc1cc(C)c2cc(C#N)c(N3CCN(C(=O)c4cccnc4)CC3)nc2c1`: the EC50 result in test [1] and in test [2] (frt) was “Not Active” in each case.

For orientation: Vmax means the top rate of the reaction or transport when substrate is in excess. Turning to `COc1cccc(C(=O)N2CCN(c3nc4cc(C)cc(C)c4cc3C#N)CC2)c1`, in the test on FRT [3], the Vmax is 200 µM/s. Moreover, the EC50 entry in test [1] was “Not Active”; in test [2] (setting [7]), 1.2 µM.

Regarding `COc1ccccc1C(=O)N1CCN(c2nc3cc(C)cc(C)c3cc2C#N)CC1`, the Vmax in the test with FRT [3] amounted to 129 µM/s. Moreover, the figures for the EC50 result in test [1] and in test [2] (setting [7]) were “Not Active” and 1 µM, respectively.

For the compound `COc1cccc(C(=O)NCCCNc2nc3cc(C)cc(C)c3cc2C#N)c1`, the Vmax in the test on FRT [3] worked out at 147 µM/s. Also, the EC50 in test [4] and in test [2] (setting [7]) was 4.6 µM in each case.

With `Cc1cc(C)c2cc(C#N)c(NCCCNC(=O)c3cccnc3)nc2c1`, in the test with FRT [3], the Vmax was found to be 115 µM/s. For the same compound, the EC50 in test [4] stood at 3 µM; in test [2] (setting [7]), 16 µM.

Take `Cc1cc(C)c2cc(C#N)c(N3CCN(C(=O)c4ccccn4)CC3)nc2c1`: in the test with FRT [3], the maximum rate (Vmax) amounted to 102 µM/s. Also, the results for the EC50 result in test [1] and in test [2] (setting [7]) were “Not Active” and 7.4 µM, respectively.

As to `Cc1cc(C)c2cc(C#N)c(NCCNC(=O)c3cccnc3)nc2c1`, the Vmax with FRT [3] was 242 µM/s. Further, the EC50 in test [4] was found to be 2.7 µM; in test [2] (setting [7]) it was 13.2 µM.

Consider `Cc1cc(C)c2cc(C#N)c(NCCNC(=O)c3ccccc3)nc2c1`, for which, in the test with FRT [3], the Vmax was 210 µM/s. For the same compound, the EC50 entry in test [1] was “Not Active”; in test [2] (setting [7]), 10 µM.

Turning to `COc1cccc(C(=O)NCCNc2nc3cc(C)cc(C)c3cc2C#N)c1`, the outcome (with FRT [5]; in test [6]) was Active. In addition, in the test with FRT [3], the maximum rate (Vmax) is 216 µM/s. Also, the EC50 in test [4] was determined as 2.2 µM; in test [2] (setting [7]), 5.9 µM.

On to `COc1ccc(C(=O)NCCNc2nc3cc(C)cc(C)c3cc2C#N)c(OC)c1`, for which the Vmax in the test with FRT [3] was 426 µM/s. Moreover, the EC50 is 4.2 µM in test [4] and 55 µM in test [2] (setting [7]).

Regarding `Cc1cc(C)c2cc(C#N)c(NCCNC(=O)c3cnccn3)nc2c1`, the EC50 in test [4] is 6.7 µM; in test [2] (frt), “Not Active”.

On to `COc1ccccc1C(=O)NCCNc1nc2cc(C)cc(C)c2cc1C#N`, for which the Vmax in the test on FRT [3] was found to be 154 µM/s. Further, the EC50 was 11 µM in test [4] and 2.3 µM in test [2] (setting [7]).

As to `Cc1cc(C)c2cc(C#N)c(NCCNC(=O)c3ccccn3)nc2c1`, the maximal velocity (Vmax) in the test on FRT [3] stood at 80 µM/s. In addition, the EC50 result was “Not Active” in test [1] and 1.2 µM in test [2] (setting [7]).

For the compound `COc1ccc(C(=O)NCCNc2nc3cc(C)cc(C)c3cc2C#N)cc1`, the result (with FRT [5]; in test [6]) was Active. The maximum rate (Vmax) in the test with FRT [3] was found to be 181 µM/s. Also, the EC50 in test [4] was 3 µM; in test [2] (setting [7]) it was 4.1 µM.

As to `Cc1cc(C)c2cc(C#N)c(NCCCNC(=O)c3ccncc3)nc2c1`, in the test on FRT [3], the Vmax worked out at 53 µM/s. Further, the EC50 in test [4] is 8.2 µM; in test [2] (setting [7]), 13.2 µM.

For `Cc1cc(C)c2cc(C#N)c(N3CCN(C(=O)c4ccncc4)CC3)nc2c1`, the EC50 result in test [1] and in test [2] (frt) was “Not Active” throughout.

As for `COc1ccccc1C(=O)NCCCNc1nc2cc(C)cc(C)c2cc1C#N`, in the test on FRT [3], the Vmax was found to be 254 µM/s. Besides, the EC50 result in test [1] is “Not Active”; in test [2] (setting [7]), 27.6 µM.

For the compound `COc1cccc(OC)c1C(=O)NCCNc1nc2cc(C)cc(C)c2cc1C#N`, in the test with FRT [3], the Vmax was 119 µM/s. Moreover, the EC50 in test [4] turned out to be 3.7 µM; in test [2] (setting [7]), 11.5 µM.

As to `COc1ccc(C(=O)N2CCN(c3nc4cc(C)cc(C)c4cc3C#N)CC2)cc1`, the Vmax in the test with FRT [3] stood at 281 µM/s. For the same compound, the 50% effective concentration (EC50) result in test [1] was “Not Active”; in test [2] (setting [7]), 1.3 µM.

In the case of `Cc1cc(C)c2cc(C#N)c(NCCCNC(=O)c3ccccn3)nc2c1`, the Vmax with FRT [3] turned out to be 233 µM/s. In addition, the EC50 entry in test [1] is “Not Active”; in test [2] (setting [7]), 6.1 µM.

`COc1ccc(C(=O)NCCNc2nc3cc(C)cc(C)c3cc2C#N)cc1OC`: the Vmax in the test with FRT [3] was 216 µM/s. The EC50 stood at 1.5 µM in test [4] and 48 µM in test [2] (setting [7]).

Take `Cc1cc(C)c2cc(C#N)c(NCCNC(=O)c3ccncc3)nc2c1`: in the test on FRT [3], the Vmax came to 220 µM/s. Also, the values for the concentration giving a half-maximal response (EC50) in test [4] and in test [2] (setting [7]) were 7.3 µM and 10 µM, respectively.

With `COc1ccc(C(=O)NCCCNc2nc3cc(C)cc(C)c3cc2C#N)cc1`, in the test with FRT [3], the Vmax is 231 µM/s. Further, the EC50 in test [4] came out at 4.3 µM; in test [2] (setting [7]) it was 5 µM.

With `COc1ccc(C(=O)NCCNc2nc3cc(C)cc(C)c3cc2C#N)nc1`, in the test with FRT [3], the Vmax turned out to be 70 µM/s. In addition, the figures for the EC50 in test [4] and in test [2] (setting [7]) were 2.7 µM and 3.4 µM, respectively.
